Laboratory results: ChEMBL document CHEMBL1140109, “Discovery of inhibitors of Escherichia coli methionine aminopeptidase with the Fe(II)-form selectivity and antibacterial activity” (J Med Chem, 2008)
Converted amounts (≈) assume the structure as drawn. The source made the active and inactive calls. The rule behind the calls is not given here.

What was measured:
[1] = test system: Escherichia coli BL21(DE3); assay: Inhibition of Escherichia coli BL21(DE3) methionine aminopeptidase up to 100 uM in presence of Co(II) metal ions
Outline: (§1)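 Purified apoenzyme (500 nM) in 50 mM MOPS pH 7.0 with 200 µM Met-AMC, activated by 50 µM FeCl2 plus 100 µM ascorbic acid (Fe), 10 µM CoCl2 (Co) or 20 µM MnCl2 (Mn), with serially diluted inhibitor. AMC release read by fluorescence (ex 360/em 460) at room temperature. IC50 from non-linear fit of percent inhibition versus concentration.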

[2] = test system: Escherichia coli BL21(DE3); assay: Inhibition of Escherichia coli BL21(DE3) methionine aminopeptidase up to 100 uM in presence of Mn(II) metal ions; outline: as §1
[3] = test system: Escherichia coli BL21(DE3); assay: Inhibition of Escherichia coli BL21(DE3) methionine aminopeptidase up to 100 uM in presence of Fe(II) metal ions; outline: as §1
Escherichia coli [4] = assay: Antibacterial activity against Escherichia coli AS19; format: functional, organism-based
Outline: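 AS19 culture at 0.5 McFarland, exponential phase, diluted 1000-fold in Mueller Hinton medium containing 100 mM Tris pH 7.5, exposed to increasing inhibitor concentrations […]. Growth followed by absorbance at 600 nm every 5 min for 10 h at 37°C.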

[5] = Inhibition of Escherichia coli BL21(DE3) methionine aminopeptidase in presence of Mn(II) metal ions
Outline: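 E. coli MetAP apoenzyme, recombinant from BL21(DE3), at 500 nM and metallated with 20 μM MnCl2. Contained 50 mM MOPS pH 7.0 and 200 μM Met-AMC, at room temperature. IC50 was derived by non-linear fit of percent inhibition versus concentration.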

[6] = Inhibition of Escherichia coli BL21(DE3) methionine aminopeptidase in presence of Fe(II) metal ions
Outline: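 Purified BL21(DE3)-expressed E. coli MetAP apoenzyme at 500 nM, activated with 50 μM FeCl2 plus 100 μM ascorbic acid. Buffer was 50 mM MOPS pH 7.0 with 200 μM Met-AMC, at room temperature. Hydrolysis was followed by fluorescence (ex 360/em 460 nm) at serially diluted inhibitor concentrations. IC50 was obtained by non-linear curve fit of percent inhibition.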

Escherichia coli [7] = assay: Antibacterial activity against Escherichia coli D22; format: functional, organism-based
Outline: (§2)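 Exponential-phase culture at 0.5 McFarland diluted 1000-fold in Mueller Hinton medium with 100 mM Tris pH 7.5, mixed with inhibitor at increasing concentrations plus resazurin (110 µM final). Fluorescence (ex 530/em 590) read every 5 min for 10 h at 37°C.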

Bacillus subtilis = assay: Antibacterial activity against Bacillus subtilis; format: functional, organism-based; outline: as §2
Priestia megaterium = assay: Antibacterial activity against Bacillus megaterium; format: functional, organism-based; outline: as §2
[8] = Inhibition of Escherichia coli BL21(DE3) methionine aminopeptidase in presence of Co(II) metal ions
Outline: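 Recombinant E. coli MetAP apoenzyme purified from BL21(DE3) cells, used at 500 nM and activated with 10 μM CoCl2. Buffer was 50 mM MOPS pH 7.0 with 200 μM Met-AMC substrate, at room temperature. AMC release was read by fluorescence (ex 360/em 460 nm) across serially diluted inhibitor. IC50 came from non-linear fitting of percent inhibition.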

Escherichia coli [9] = assay: Antibacterial activity against Escherichia coli ATCC 25922; format: functional, organism-based
Outline: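 Wild-type strain grown to exponential phase (0.5 McFarland), diluted 1000-fold in Tris-free Mueller Hinton medium, incubated with increasing inhibitor concentrations and 110 µM resazurin. Fluorescence (ex 530/em 590) monitored 10 h at 37°C at 5-min intervals.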

Activity [1] | Activity [2] | Activity [3] | SMILES | IC50 (Escherichia coli [4]) | IC50 [5] | IC50 [6] | MIC (Escherichia coli [4]) | IC50 (Escherichia coli [7]) | MIC (Escherichia coli [7]) | IC50 (Bacillus subtilis) | MIC (Bacillus subtilis) | IC50 (Priestia megaterium) | MIC (Priestia megaterium) | IC50 [8] | IC50 (Escherichia coli [9])
inactive | inactive | inactive | Cc1nc(-c2ccc(N)c(N)c2)cs1 | 117 µM | – | – | – | – | – | – | – | – | – | – | –
– | – | – | O=C(NC1CC1)c1ccc(-c2ccc(O)c(O)c2)s1 | 110 µM | 34 µM | 23.8 µM | 78 mg/L (≈ 283 µM) | 238 µM | 105 mg/L (≈ 381 µM) | 211 µM | 122 mg/L (≈ 443 µM) | 133 µM | 85 mg/L (≈ 309 µM) | 28.5 µM | –
– | – | – | Oc1ccc(-c2ccsc2)cc1O | 29.9 µM | 27.5 µM | 3.8 µM | 15 mg/L (≈ 78 µM) | 2 µM | 2 mg/L (≈ 10.4 µM) | 15.7 µM | 9 mg/L (≈ 46.8 µM) | 19.2 µM | 10 mg/L (≈ 52 µM) | 40.4 µM | –
inactive | inactive | inactive | Cc1nc(-c2cccc(O)c2)cs1 | 158 µM | – | – | – | – | – | – | – | – | – | – | –
inactive | inactive | inactive | Cc1nc(-c2ccc(N)c([N+](=O)[O-])c2)cs1 | 204 µM | – | – | – | – | – | – | – | – | – | – | –
– | – | – | CCCc1ccsc1-c1ccc(O)c(O)c1 | 15.5 µM | 34.3 µM | 14 µM | 4 mg/L (≈ 17.1 µM) | 43 µM | 19 mg/L (≈ 81.1 µM) | 14.9 µM | 4 mg/L (≈ 17.1 µM) | 15.5 µM | 6 mg/L (≈ 25.6 µM) | 100 µM | –
– | – | – | CCc1ccsc1-c1ccc(O)c(O)c1 | 15.4 µM | – | 12.9 µM | 5 mg/L (≈ 22.7 µM) | 11.8 µM | 6 mg/L (≈ 27.2 µM) | 21.8 µM | 7 mg/L (≈ 31.8 µM) | 27.8 µM | 11 mg/L (≈ 49.9 µM) | 62.6 µM | –
– | – | – | Cc1sc(C)c(-c2ccc(O)c(O)c2)c1Br | 10.8 µM | 2.1 µM | 3.1 µM | 5 mg/L (≈ 16.7 µM) | 7.7 µM | 9 mg/L (≈ 30.1 µM) | 12.8 µM | 8 mg/L (≈ 26.7 µM) | 17.5 µM | 10 mg/L (≈ 33.4 µM) | 2.4 µM | –
inactive | inactive | inactive | COc1ccc(-c2csc(C)n2)cc1OC | 206 µM | – | – | – | – | – | – | – | – | – | – | –
– | – | – | Cc1nc(C(=O)NC(C)C)c(-c2ccc(O)c(O)c2)s1 | 116 µM | > 100 µM | 15.4 µM | 121 mg/L (≈ 414 µM) | 93.8 µM | 73 mg/L (≈ 250 µM) | 186 µM | 125 mg/L (≈ 428 µM) | 175 µM | 122 mg/L (≈ 417 µM) | > 100 µM | –
– | – | – | Oc1ccc(-c2nccs2)cc1O | 235 µM | > 100 µM | 16.6 µM | 198 mg/L (≈ 1020 µM) | 98.7 µM | 66 mg/L (≈ 342 µM) | 397 µM | 193 mg/L (≈ 999 µM) | 224 µM | 112 mg/L (≈ 580 µM) | > 100 µM | –
– | – | – | Cc1ccsc1-c1ccc(O)c(O)c1 | 15.2 µM | 23 µM | 8 µM | 7 mg/L (≈ 33.9 µM) | 9 µM | 3 mg/L (≈ 14.5 µM) | 22.1 µM | 8 mg/L (≈ 38.8 µM) | 15.3 µM | 13 mg/L (≈ 63 µM) | 42.7 µM | 179 µM
– | – | – | Oc1ccc(-c2cc(Cl)sc2Cl)cc1O | 6.1 µM | 48.6 µM | 20.2 µM | 3 mg/L (≈ 11.5 µM) | 7.3 µM | 2 mg/L (≈ 7.66 µM) | 6 µM | 2 mg/L (≈ 7.66 µM) | 5 µM | 1 mg/L (≈ 3.83 µM) | 62.4 µM | –
